Data set [1] has as its system L1210. Nature of the data set: Antitumor activity against L1210 Leukemia in mice at a dose of 30 mg/kg expressed as percent of increase in life span after day 60s was determined. The format is functional. As to conditions: Mus musculus. An outline of the steps:
(§1)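 L1210 leukemia-bearing mice, 10 per group; controls got saline or solvent. Dose was dissolved in 0.2 mL DMSO, diluted to 10 mL with 0.9% NaCl, and given as one ip injection (0.1 mL/10 g body weight) 1 day after transplantation. %ILS = [(T − C)/C] × 100 from median survival days, treated versus untreated. Cures were counted on day 60 after transplantation.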

The subject of data set [2] is L1210. Nature of the data set: Antitumor activity against L1210 Leukemia in mice at a dose of 200 mg/kg was determined. It counts as functional, Mus musculus. The method in brief:
(§2)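 L1210 leukemia in mice, 10 per group, treated with one ip injection 1 day after tumor transplantation at 0.1 mL/10 g body weight. Dose was dissolved in 0.2 mL DMSO and diluted to 10 mL with 0.9% NaCl. Controls received saline or solvent. %ILS = [(T − C)/C] × 100, using median survival days. Cures were scored on day 60 post-transplant.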

The nature of data set [3]: Antitumor activity against L1210 Leukemia in mice expressed as 50% lethal dose was determined at 200 mg/kg. The format is ADME, organism-based. More on the design: dose 200 mg/kg. The conditions noted are these: mouse, in vivo.
For data set [4], the system named is L1210. The data set is described as follows: Antitumor activity against L1210 Leukemia in mice at a dose of 100 mg/kg was determined. It counts as functional, Mus musculus. An outline of the steps:
as §2

In data set [5] the test system is L1210. Nature of the data set: Antitumor activity against L1210 Leukemia in mice at a dose of 200 mg/kg expressed as percent of increase in life span after day 60s was determined. It counts as functional. The conditions noted are these: Mus musculus. An outline of the steps: as §1
For data set [6], the system named is L1210. The data set is described as follows: Antitumor activity against L1210 Leukemia in mice at a dose of 30 mg/kg was determined. It counts as functional, Mus musculus. The method in brief:
as §2

Data set [7] deals with L1210. The data set is described as follows: Antitumor activity against L1210 Leukemia in mice at a dose of 100 mg/kg expressed as percent of increase in life span after day 60s was determined. It counts as functional. The conditions noted are these: Mus musculus. The method in brief:
as §1

Data set [8] can be described thus: Antitumor activity against L1210 Leukemia in mice expressed as 50% lethal dose was determined at a dose of 100 mg/kg. It counts as ADME, organism-based. More on the design: dose 100 mg/kg. The conditions noted are these: mouse, in vivo.
The test system of data set [9] is L1210. Nature of the data set: Antitumor activity against L1210 Leukemia in mice at a dose of 30 mg/kg expressed as percent of increase in life span after day 60s was determined; no effect. It counts as functional, organism-based. The conditions noted are these: Mus musculus. More on the design: dose 30 mg/kg. The method in brief: as §1
For data set [10], the system named is L1210. Nature of the data set: Antitumor activity against L1210 Leukemia in mice at a dose of 100 mg/kg expressed as percent of increase in life span after day 60s was determined; no effect. It counts as functional, organism-based. The conditions noted are these: Mus musculus. More on the design: dose 100 mg/kg. The method in brief:
as §1

Data set [11] deals with L1210. The data set is described as follows: Antitumor activity against L1210 Leukemia in mice at a dose of 200 mg/kg expressed as percent of increase in life span or the percent of surviving animals on day 60 was determined. It counts as functional. As to conditions: Mus musculus, L1210, 1440 h. An outline of the steps:
as §1

For data set [12], the system named is L1210. Nature of the data set: Antitumor activity against L1210 Leukemia in mice at a dose of 130 mg/kg was determined. It counts as functional, Mus musculus.
A short description of data set [13]: Antitumor activity against L1210 Leukemia in mice expressed as 50% lethal dose was determined at a dose of 130 mg/kg. The conditions noted are these: mouse, in vivo. More on the design: dose 130 mg/kg. It counts as ADME, organism-based.
Data set [14] relates to L1210. Nature of the data set: Antitumor activity against L1210 Leukemia in mice at a dose of 50 mg/kg expressed as percent of increase in life span after day 60s was determined. The format is functional. As to conditions: Mus musculus. The method in brief: as §1
Data set [15] deals with L1210. The data set is described as follows: Antitumor activity against L1210 Leukemia in mice at a dose of 50 mg/kg was determined. It counts as functional, Mus musculus. An outline of the steps:
as §2

Each structure is given as a SMILES string. The source made the active and inactive calls. The calls are words filed in the database; no cut-off is given here. Peptide text beside a SMILES is read from it. * marks the point of attachment. Carbamoyl(2-ClEt,NO) = O=NN(CCCl)C(=O)*; Boc = CC(C)(C)OC(=O)*; For = O=C*

As usually defined, the ILS is how much longer treated animals lived than controls. In general, LD50 refers to the dose expected to kill half of the subjects tested. Turning to `CC(C)[C@H](NC(=O)[C@@H]1CCCN1C(=O)[C@H](CCCCNC(=O)N(CCCl)N=O)NC(=O)[C@@H]1CCCN1C(=O)N(CCCl)N=O)C(N)=O` ({Carbamoyl(2-ClEt,NO)}-PK(Carbamoyl(2-ClEt,NO))PV-NH2), the ILS at 30 mg/kg in data set [1] worked out at 100%. For the same molecule, the MED in [2] came out at 0.28 mmol/kg; in data set [4] it was 0.14 mmol/kg; in data set [6], 0.042 mmol/kg. This molecule also yielded an LD50 in [3] of 220 mg/kg. The molecule further gave an ILS at 200 mg/kg in data set [5] of 120%.
Molecule `CC(C)[C@H](NC(=O)[C@@H]1CCCN1C(=O)[C@H](CCCCNC(=O)OC(C)(C)C)NC(=O)[C@@H]1CCCN1C(=O)N(CCCl)N=O)C(N)=O` ({Carbamoyl(2-ClEt,NO)}-PK(Boc)PV-NH2) [listing 1 of 2 here] returned an LD50 in data set [3] of 300 mg/kg.
In data set [7], `CC(C)[C@H](NC(=O)[C@@H]1CCCN1C(=O)[C@H](CCCCNC(=O)N(CCCl)N=O)NC(=O)N(CCCl)N=O)C(N)=O` had an ILS at 100 mg/kg of 380%. This molecule also showed an MED in data set [4] of 0.16 mmol/kg. Also, in data set [8], the LD50 turned out to be 250 mg/kg.
On to `CC(C)[C@H](NC(=O)[C@@H]1CCCN1C(=O)[C@H](CCCCNOC(=O)C(C)(C)C)NC(=O)[C@@H]1CCCN1C(=O)N(CCCl)N=O)C(N)=O`, for which the ILS result in data set [9] and in [10] was “inactive” throughout.
In turn, `CC(C)[C@H](NC(=O)[C@@H]1CCCN1C(=O)N(CCCl)N=O)C(N)=O` registered an MED in data set [4] of 0.28 mmol/kg. In data set [8], this molecule displayed an LD50 of 150 mg/kg.
For the molecule `CC(C)[C@H](NC(=O)[C@@H]1CCCN1C(=O)[C@H](CCCCNC(=O)OC(C)(C)C)NC(=O)[C@@H]1CCCN1C(=O)N(CCCl)N=O)C(N)=O` ({Carbamoyl(2-ClEt,NO)}-PK(Boc)PV-NH2) [listing 2 of 2 here], the MED in [2] came to 0.3 mmol/kg; in [4], 0.15 mmol/kg; in data set [6] it was 0.045 mmol/kg. In addition, the ILS at 200 mg/kg in data set [11] was 30%.
For the molecule `CC(C)[C@H](NC(=O)[C@@H]1CCCN1C(=O)[C@H](CCCCNC=O)NC(=O)N(CCCl)N=O)C(N)=O`, in data set [7], the ILS at 100 mg/kg amounted to 110%. The same molecule showed an ILS at 30 mg/kg in [1] of 70%. The MED in data set [2] was 0.4 mmol/kg; in data set [4], 0.2 mmol/kg; in data set [6] it was 0.059 mmol/kg. In data set [3], this molecule yielded an LD50 of 260 mg/kg. Besides, the ILS at 200 mg/kg in [5] came to 190%.
`NC(=O)C1CCCN1C(=O)N(CCCl)N=O` (centres undefined) showed an ILS at 100 mg/kg in data set [7] of 420%. Also, the MED in data set [4] was determined as 0.403 mmol/kg. This molecule returned an LD50 in data set [8] of 140 mg/kg.
`CC(C)[C@H](NC(=O)[C@@H]1CCCN1C(=O)[C@H](CCCCN)NC(=O)N(CCCl)N=O)C(N)=O.Cl`: the MED in [12] is 0.25 mmol/kg. For the same molecule, the LD50 in data set [13] was found to be 175 mg/kg.
In [7], `CC(C)[C@H](NC(=O)[C@@H]1CCCN1C(=O)[C@H](CCCCNC=O)NC(=O)[C@@H]1CCCN1C(=O)N(CCCl)N=O)C(N)=O` ({Carbamoyl(2-ClEt,NO)}-PK(For)PV-NH2) returned an ILS at 100 mg/kg of 80%. Further, the results for the MED in data set [2], in data set [4] and in data set [15] were 0.32 mmol/kg, 0.16 mmol/kg and 0.083 mmol/kg, respectively. The same molecule returned an LD50 in data set [3] of 250 mg/kg. The ILS at 50 mg/kg in data set [14] was 40%. Moreover, in [5], the ILS at 200 mg/kg is 80%.
Take `CC(C)[C@H](NC(=O)[C@@H]1CCCN1C(=O)[C@@H](N)CCCCNC=O)C(N)=O.Cl` (H-Lys(For)-Pro-Val-NH2): the ILS result in data set [10] was “inactive”. Moreover, in [4], the MED turned out to be 0.24 mmol/kg.

(Values after ChEMBL document CHEMBL1123865, “Synthesis and antitumor activity of N-terminal proline-containing peptide-(chloroethyl)nitrosoureas” (J Med Chem, 1987).)
